Assay outcomes (PubChem BioAssay)
PolyA inh – blocks polyadenylation in yeast reporter cells; S. cerevisiae SKY197-pL101 polyadenylation reporter, beta-gal luminescence; efflux-impaired pdr1/pdr3 knockout yeast; score 100 = 6 SD above DMSO; 0.02% of 300,000 active; AID 1875; activity score, % at 12 µM;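 active means lowest replicate activity score at least 50, where 100 means six control SD above control mean; inconclusive means lowest score under 50 but half or more replicates reach 50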;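 further: yeast exposed to compound for 9 h at 30 °C; higher score means more reporter readthrough which indicates perturbed polyadenylation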
Hsp70 act – transcriptional activators of Hsp70; HeLa Hsp70 promoter luciferase reporter, luminescence; scaled: vehicle 0, proteasome-inhibitor control 100%; activation, % at 10 µM; 0.04% of 200,000 active; AID 1203;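 active means activation above the mean across all tested compounds plus 3 SD, cutoff set per campaign, cut at about 5.5% in these data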;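 further: 100% = MG132 at 30 µM as the positive control and 0% = DMSO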
HSF1 inhib – HSF1 inhibition; NIH3T3-HGL HSE-luciferase, MG132-induced, luminescence 8 h; active compounds read low; activity change, negative = inhibition, % at 7.5 µM (by protocol); 0.77% of 300,000 active;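 active means more than half of replicate wells show activity change below -50%, luminescence cut by over half; inconclusive means some wells, but at most half, below -50%; inactive means no replicate well below -50%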;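 further: luciferase reports HSF-1 transcriptional activity via heat shock element; 0% = median of DMSO wells and -100% = zero luminescence signal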
AHR act – activators of human aryl hydrocarbon receptor; P35869; AHR-responsive luciferase reporter cells, luminescence; activation, % at 5 µM; 2.5% of 320,000 active; in the data active means activation above about 47%;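 further: 0% = vehicle wells and 100% = reference agonist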
STAT3 act-1 – increases IL-6 driven STAT3 reporter signal; U3A cells, IL-6 STAT3-luciferase reporter, luminescence; 100% = signal with IL-6 EC80 alone; activation (% of control), % at 5.6 µM; 0.91% of 190,000 active; AID 871;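 active means activation above the screen-wide mean of compound activation plus 3 SD, cut at about 130% in these data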;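 further: 0% = background luminescence of wells with medium and substrate only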
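Test system: Human STAT1-deficient U3A cells with stable STAT3-luciferase reporter | Also added: Interleukin-6, 33 ng/mL | Timing: Compound pre-incubation 1 h before IL-6, then 6 h stimulation at 37 °C | Technique: Luciferase reporter luminescence | Read-out: Percent of IL-6-only median luminescence | Benchmarks: IL-6-only wells as 100% reference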
PERK inh – blocks human PERK kinase; Q9NZJ5; inhibition, % at 5.6 µM; 0.17% of 220,000 active; CHO PERK-DD fusion, SEAP luminescence translation reporter;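 active means inhibition above the mean inhibition of all tested compounds plus 3 SD, set separately per screening campaign, cut at about 2.9% in these data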;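 further: PERK kinase domain activated by AP20187 dimerizer at 100 nM; 0% = DMSO with dimerizer and 100% = rapamycin at 8.4 µM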
STAT3 act-2 – confirmation of STAT3 signaling activators; shares compounds with STAT3 act-1; U3A STAT3-luciferase reporter, IL-6 potentiation, luminescence; U3A cells lack STAT1; 100 means same as IL-6 alone; potentiation (% of control), % at 5.7 µM; 64% of 1,200 active; AID 1267;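 active means percent activation of the STAT3 luciferase reporter above a set limit taken from the earlier primary screen, cut at about 130% in these data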;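 further: 0% = background signal of medium plus substrate and 100% = median of IL-6 with DMSO wells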
NFkB act 2 – counter-screen for STAT3 activators: NF-kappaB activation. human cells, NF-kappaB reporter activation. shares compounds with STAT3 act-1. 11% of 1,200 active. activation (% of control), % at 5.7 µM; in the data active means activation above about 120%;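 further: reporter induced by TNF-alpha stimulation; 100% = median of stimulated DMSO wells and 0% = no signal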
STAT1 act – STAT1 activation in STAT3 activator counter-screen | shares compounds with STAT3 act-1 | NIH 3T3 STAT1-luciferase reporter, IFN-gamma, luminescence | activation (% of control), % at 5.7 µM | 13% of 1,200 active;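 active means activation above the solvent-only control well mean plus 3 SD, set per screening run, cut at about 120% in these data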;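 further: 100% = IFN-gamma with DMSO median signal so 100% means no change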
* hit, by the source's call; ? = inconclusive; · = not tested or not shown. Rows were chosen to be rich in hits. Some 3.6% of all compounds tested hit in one or more screens of this group.

SMILES	PolyA inh	Hsp70 act	HSF1 inhib	AHR act	STAT3 act-1	PERK inh	STAT3 act-2	NFkB act 2	STAT1 act
Cc1sc2c(c1C)CN(C(C)(C)C)CN2C(=O)c1ccccc1	-3	0	19	24	142*	-1	128	115	120
COC(=O)c1ccc(Cn2nnc3c(=O)[nH]c(C4CCN(S(=O)(=O)c5ccc(F)cc5)CC4)nc32)cc1	16	·	-44	-1	·	·	·	·	·
N#Cc1nc(-c2cccs2)oc1N1CCOCC1	-12	0	-8	28	99	1	·	·	·
CC/C(=N\NC(=O)c1nnn(-c2nonc2N)c1-c1cccc(OC)c1)c1ccc(C)cc1	-6	·	-7	2	·	·	·	·	·
CC1=NN(c2ccc(Cl)cc2)C(=O)C1C(c1cccc(O)c1)c1c(C)[nH]n(-c2ccc(Cl)cc2)c1=O (stereo unspecified)	-5	0	-3	67*	146*	1	160*	103	104
FC(F)(F)c1ccc(C2Nc3cccc4cccc(c34)N2)cc1	·	0	·	·	142*	0	160*	117	89
CCCCN(CCCC)S(=O)(=O)c1ccc(NC(=O)c2cccs2)cc1	4	0	-1	1	145*	-1	93	94	94
CCc1ccc2c(c1)C(=O)c1ccccc1C2=O	-38	0	40	43	142*	0	151*	131*	165*
CCOC(=O)c1cc(C#N)c(SCC(=O)OC)[nH]c1=O	-9	·	2	9	·	0	·	·	·
Cc1cccc2nc(CSc3nc4[nH]ncc4c(=O)n3-c3ccccc3Cl)cc(=O)n12	-8	0	9	28	136*	-1	152*	96	88
Cc1ccc2c(c1)N(CC(=O)NCCc1ccccc1)C(=O)c1cccnc1O2	1	·	-6	2	·	·	·	·	·
COc1ccc(C(=O)N=C2SC3CS(=O)(=O)CC3N2c2ccc(N(C)C)cc2)cc1OC (stereo unspecified)	1	·	1	-3	·	·	·	·	·
COc1ccc(N(Cc2ccccc2)N=O)cc1	5	·	-11	2	·	·	·	·	·
COc1ccc(N=c2oc3ccc(OC)cc3cc2-c2nc3ccccc3[nH]2)cc1	-34	0	31	24	143*	-1	125	116	119
Cc1[nH]c2ccccc2c1/C=N/Nc1nc(N2CCCCC2)nc(N2CCCCC2)n1	-16	0	-3	15	92	1	·	·	·
CC(=O)Nc1ccc(N/C=C(\C=O)c2nc3ccccc3o2)cc1	13	0	2	14	147*	2	151*	94	103
Cc1ccc(OC(=O)c2oc3ccc(F)cc3c2C)c(C)c1	-14	0	6	8	159*	0	137*	110	94
CC(=O)c1c(C)[nH]c(C(=O)OCC(=O)Nc2sc3c(c2C#N)CCC(C)C3)c1C (stereo unspecified)	-13	·	-2	2	·	1	·	·	·
O=C(NC1CC2CCCC(C1)N2C(=O)Nc1ccccc1Cl)C1CC1 (stereo unspecified)	-15	·	7	0	·	·	·	·	·
Cc1cc2ccccn2c1C(=O)Nc1ccc(Cl)cc1	-7	0	6	38	156*	0	166*	114	118
O=C(c1ccc2ccccc2c1)c1c[nH]cc1-c1ccccc1	-18	1	5	7	101	0	·	·	·
Cc1cnc(C(=O)OC(C)C(=O)NC2CCCc3ccccc32)cn1 (stereo unspecified)	7	·	0	0	·	·	·	·	·
CC1CCC(NC(=O)CCNC(=O)c2ccc(Br)cc2)CC1 (stereo unspecified)	0	·	16	6	·	·	·	·	·
COc1ccc(OC)c(S(=O)(=O)Nc2c(NC3CCCCC3)c3ccccc3oc2=O)c1	18	·	9	-3	·	·	·	·	·
COc1cccc2cc(CC(=O)c3ccc(C)cc3C)c(=O)oc12	-34	·	32	2	·	·	·	·	·
SMILES	PolyA inh	Hsp70 act	HSF1 inhib	AHR act	STAT3 act-1	PERK inh	STAT3 act-2	NFkB act 2	STAT1 act
C=CCn1c(SCC#N)nc2ccccc2c1=O	-2	0	10	11	136*	1	122	99	104
CCOC(=O)/C(=C/c1c[nH]c2ccccc12)NC(C)=O	5	0	1	12	106	0	·	·	·
Cc1ccc(-c2cc3ccccc3nc2N2CCOCC2)cc1	-54	0	12	14	102	-1	·	·	·
COc1cc(NC(=O)c2noc3c2CCC3)c(OC)cc1Cl	-2	0	4	31	146*	1	157*	101	102
COC(=O)c1ccccc1NC1=C/C(=N\S(=O)(=O)c2cccs2)c2ccccc2C1=O	-29	0	33	88*	137*	0	108	113	110
CCOc1ccccc1C(=O)NN1C(=O)CCC1=O	-5	0	-7	33	143*	0	155*	102	107
CN(C)c1cccc(Oc2nc3c(c(=O)n(C)c(=O)n3C)n2C)c1	8	·	0	15	·	·	·	·	·
O=C(Cc1cccs1)N1CCN(S(=O)(=O)c2ccc(F)c(F)c2)CC1	·	·	·	6	·	·	·	·	·
O=C(c1ccc2nccnc2c1)N1CCCC(N2CCN(c3ccc(F)cc3)CC2)C1 (stereo unspecified)	-5	·	1	13	·	·	·	·	·
CCCn1c(N)c(C(=O)COC(=O)CCNS(=O)(=O)c2ccccc2F)c(=O)[nH]c1=O	-5	·	-15	1	·	·	·	·	·
O=C1c2cccc3cccc(c23)C(=O)N1CCc1ccccc1	-41	0	36	53*	147*	1	193*	125*	129*
O=C(N/N=C/c1ccc(O)cc1)c1[nH]c2ccc(Br)cc2c1-c1ccccc1	2	1	-58*	-2	143*	0	112	165*	117
CC(=O)Nc1c(Cl)n(C(C)=O)c2ccccc12	-3	0	0	37	175*	1	159*	103	94
Cc1ccc(/C=C(\C#N)C(=O)NC(C)c2ccccc2)o1 (stereo unspecified)	20	·	-6	0	·	·	·	·	·
COc1ccccc1-c1nnc(SCC(=O)NC2CCCCC2)o1	8	0	3	22	163*	-1	146*	97	97
CN(C)c1ccc(P(=O)(Nc2cccc(C(F)(F)F)c2)N2CCOCC2)c(NC(=O)c2cccs2)c1 (stereo unspecified)	7	0	7	16	140*	0	131	96	99
